Paper PMC5302092 (Cell, 2017)
Residues, ends and D or L forms follow the SMILES beside them. *: point of attachment. Octanoyl = CCCCCCCC(=O)*

How the values were obtained:
[1] = target: cathepsin B (CTSB) (Homo sapiens, UniProt P07858); experiment: competitive isoTOP-ABPP, THP-1 membrane fraction, cathepsin B; type: binding; conditions: 250 nM, THP-1 membranes
Procedure, shortened: (§1)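 THP-1 cells grown in RPMI with 10% FBS, penicillin, streptomycin, glutamine and 50 μM βME (37 °C, 5% CO2, <10 passages). Differentiated with 200 nM PMA for 18 h, then 3 more days. Sonicated lysate spun at 100,000 g for 45 min; membrane fraction set to 1.5 mg/mL. Test compound (final 25 μM, 2.5 μM or 250 nM) or 1% TFA water vehicle for 30 min, then 100 μM IA-alkyne for 30 min, ambient temperature.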

[2] = target: cathepsin Z (CTSZ) (Homo sapiens, UniProt Q9UBR2); experiment: competitive isoTOP-ABPP, THP-1 membrane fraction, cathepsin Z; type: binding
Procedure, shortened: as §1

[3] = target: cathepsin C (CTSC) catalytic cysteine Cys258 (Homo sapiens, UniProt P53634); experiment: competitive isoTOP-ABPP, THP-1 membrane fraction, cathepsin C; type: binding
Procedure, shortened: as §1

[4] = target: cathepsin S (CTSS) (Homo sapiens, UniProt P25774); experiment: competitive isoTOP-ABPP, THP-1 membrane fraction, cathepsin S; type: binding
Procedure, shortened: as §1

[5] = target: cathepsin L (CTSL1) catalytic cysteine Cys138 (Homo sapiens, UniProt P07711); experiment: competitive isoTOP-ABPP, THP-1 membrane fraction, cathepsin L; type: binding; conditions: 250 nM, THP-1 membranes; R > 5 = targeted
Procedure, shortened: as §1

[6] = competitive isoTOP-ABPP, proteome-wide cysteine selectivity; type: binding, human; conditions: THP-1, Ramos, H1975 proteomes
Procedure, shortened: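 Proteomes came from THP-1 (RPMI, 10% FBS, βME, PMA-differentiated), Ramos (RPMI, 10% FBS) and H1975 (DMEM, 20% FBS) cells. Sonicated and split at 100,000 g into soluble and membrane fractions (1.5 mg/mL); some lysed into sodium acetate at pH 5 or 5.5. Test compound or vehicle for 30 min, then 100 μM IA-alkyne for 30 min, then isotopic biotin-tag click, enrichment, trypsin/TEV digests and LC-MS/MS. Cysteines with heavy/light MS1 ratio R > 5 called targeted.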

[7] = target: T1, cathepsin H (CTSH) (Homo sapiens, UniProt P09668); experiment: competitive isoTOP-ABPP, THP-1 membrane fraction, cathepsin H; type: binding; conditions: 250 nM, THP-1 membranes
T1 sequence (P09668 98-335): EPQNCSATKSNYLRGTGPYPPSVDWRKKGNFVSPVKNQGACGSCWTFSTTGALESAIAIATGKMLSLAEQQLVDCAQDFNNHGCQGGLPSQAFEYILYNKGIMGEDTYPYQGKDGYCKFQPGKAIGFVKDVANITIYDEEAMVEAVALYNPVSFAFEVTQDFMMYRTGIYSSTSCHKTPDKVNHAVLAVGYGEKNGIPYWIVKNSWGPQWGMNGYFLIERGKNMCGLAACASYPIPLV
Procedure, shortened: as §1

[8] = target: cathepsin L (Homo sapiens, UniProt P07711); experiment: in vitro protease inhibition assay, cathepsin L; type: biochemical; conditions: result in words
Procedure, shortened: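 Commercial cathepsin L (0.02 μg/ml) in 50 mM MES pH 5.5 with 5 mM DTT. Substrate z-FR-AMC at 20 μM added last to the enzyme/test compound mix; final DMSO below 5%. Fluorescence read-out; leupeptin as positive control. Normalized activity data were curve-fitted.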

[9] = target: cathepsin S (Homo sapiens, UniProt P25774); experiment: in vitro protease inhibition assay, cathepsin S; type: biochemical; conditions: read-out: activity against cathepsin S (IC50)
Procedure, shortened: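 Commercial cathepsin S pre-activated for 2 h at 10 μg/ml in 50 mM MES pH 5.5 with 5 mM DTT, then diluted to 100 ng/ml. Assayed with 10 μM z-FR-AMC, which was added last to the enzyme/test compound mix; final DMSO below 5%. Fluorogenic read-out; leupeptin as positive control. Normalized activity data fitted to give IC50.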

Sequence of cathepsin Z (CTSZ) (Q9UBR2 62-303): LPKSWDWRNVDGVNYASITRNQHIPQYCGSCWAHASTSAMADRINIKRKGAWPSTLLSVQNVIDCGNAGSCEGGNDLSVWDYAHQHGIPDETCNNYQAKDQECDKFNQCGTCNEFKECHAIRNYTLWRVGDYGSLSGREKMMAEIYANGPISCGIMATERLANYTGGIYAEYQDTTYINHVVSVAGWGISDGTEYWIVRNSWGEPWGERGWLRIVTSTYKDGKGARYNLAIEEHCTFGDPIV
Sequence of cathepsin C (CTSC) catalytic cysteine Cys258 (P53634 25-463): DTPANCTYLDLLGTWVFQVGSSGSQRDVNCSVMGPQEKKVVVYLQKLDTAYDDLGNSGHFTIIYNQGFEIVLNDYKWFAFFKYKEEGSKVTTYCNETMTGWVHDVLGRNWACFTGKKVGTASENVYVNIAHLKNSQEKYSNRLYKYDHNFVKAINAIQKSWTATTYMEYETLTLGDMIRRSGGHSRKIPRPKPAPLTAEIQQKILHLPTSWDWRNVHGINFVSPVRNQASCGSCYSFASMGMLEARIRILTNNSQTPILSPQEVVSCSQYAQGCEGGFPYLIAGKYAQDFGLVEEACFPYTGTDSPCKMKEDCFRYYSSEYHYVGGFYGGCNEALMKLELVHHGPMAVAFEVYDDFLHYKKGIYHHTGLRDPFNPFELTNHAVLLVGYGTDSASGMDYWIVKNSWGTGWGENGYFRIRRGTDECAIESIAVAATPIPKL
Sequence of cathepsin S (CTSS) (P25774 115-331): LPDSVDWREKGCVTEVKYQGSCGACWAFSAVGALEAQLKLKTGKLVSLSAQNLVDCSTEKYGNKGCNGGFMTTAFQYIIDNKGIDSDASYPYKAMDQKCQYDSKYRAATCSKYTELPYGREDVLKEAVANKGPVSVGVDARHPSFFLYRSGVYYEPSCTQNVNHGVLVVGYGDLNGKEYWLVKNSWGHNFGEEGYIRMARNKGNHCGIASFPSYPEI
Sequence of cathepsin L (CTSL1) catalytic cysteine Cys138 (P07711 114-333): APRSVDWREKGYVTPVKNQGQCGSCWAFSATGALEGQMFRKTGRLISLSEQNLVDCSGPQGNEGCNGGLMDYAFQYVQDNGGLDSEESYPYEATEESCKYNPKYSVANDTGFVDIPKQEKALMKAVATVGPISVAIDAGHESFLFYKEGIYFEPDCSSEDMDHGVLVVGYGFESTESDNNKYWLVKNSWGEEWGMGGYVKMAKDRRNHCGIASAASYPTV
Sequence of cathepsin L (P07711 114-333, species assumed): as the sequence (P07711 114-333) above
Sequence of cathepsin S (P25774 115-331, species assumed): as the sequence (P25774 115-331) above

Row | R value (heavy/light MS1 ratio), CTSB [1] | R value (heavy/light MS1 ratio), CTSZ ([2]; 250 nM, THP-1 membranes) | R value (heavy/light MS1 ratio), CTSZ ([2]; 25 μM, THP-1) | R value (heavy/light MS1 ratio), CTSC catalytic cysteine Cys258 ([3]; 250 nM, THP-1 membranes) | R value (heavy/light MS1 ratio), CTSC ([3]; 25 μM, THP-1) | R value (heavy/light MS1 ratio), CTSS ([4]; 250 nM, THP-1 membranes) | R value (heavy/light MS1 ratio), CTSS ([4]; 25 μM, THP-1) | R value (heavy/light MS1 ratio), blockade of IA-alkyne labeling of CTSL1 Cys138 [5] | R value (heavy/light MS1 ratio), CTSH [7] | inhibitory activity against cathepsin L (IC50) [8] | IC50 [9] [nM] | Compound | R value (heavy/light MS1 ratio), non-cathepsin cysteines (no additional targets) [6]
1 | < 2.0 | < 2.0 | > 5 | > 2.78 | > 5 | < 2.0 | > 5 | > 20 | < 2.0 |  |  | N[C@@H](Cc1ccccc1)C(=O)N[C@H](C=O)Cc1ccccc1 [Phe-Phe-H] (H-Phe-Phe-aldehyde) | < 2.0
2 |  |  |  |  |  |  |  |  |  | undetectable activity | 13 | CCCCCCCC(=O)N[C@@H](CCSC)C(=O)N[C@H](C=O)Cc1ccccc1 [Compound 16, N-octanoyl-Met-Phe-H] (Octanoyl-Met-Phe-aldehyde) | 
